Compound activity as filed in PubChem BioAssay.
Xi reactivation: activators of inactive X chromosome reactivation, primary screen, imaging, XiGFP fibroblasts, GFP high-content imaging, set 2 | XiGFP mouse fibroblasts, % GFP-positive cells imaging, 3 d; cells co-treated with 5-aza-dC sensitizer; scaled so ellipticine positive control = 100% | activation, % at 7.58 µM | 360,000 compounds, 0.055% hits;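 active = mean normalized replicate activation at least 10% and every replicate at or above 10%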;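 also: 0% = median of on-plate neutral control wells and 100% = ellipticine 6 µM median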
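System: 68-5-11 XiGFP fibroblast line | Buffer or medium: DMEM containing 5-aza-dC | Compound: Single point | Times: Compounds 3 days, fix/stain 15 min at room temperature | Benchmarks: Positive control ellipticine, 6 µM final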
SR-BI uptake up: activators of SR-BI mediated DiI-HDL uptake, primary screen, ldlA[mSR-BI] CHO cells, DiI fluorescence; 3 h; 100 = double the neutral-control signal; activation, % at 12.5 µM; 320,000 compounds, 0.096% hits; AID 504775, 2011;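 active = mean replicate activation of at least 60% and every replicate at or above 60%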;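 also: 0% = median plate neutral-control signal and 100% = twice that signal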
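System: CHO ldlA[mSR-BI] cells / Medium: HEPES-buffered (25 mM, pH 7.4) F12 plus 0.5% BSA / Probe or stimulus: labelled HDL, 10 µg/mL / Doses: single compound concentration, delivered by pin transfer / Schedule: 3 h, 37 °C / Measured by: DiI fluorescence, bottom read / Measure: cell-associated DiI fluorescence as measure of HDL uptake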
NSD2 HMT inh: NSD2 histone methyltransferase inhibitors, primary screen, biochemical, AlphaScreen, single concentration, set 2; 310,000 compounds, 0.54% hits; Histone-lysine N-methyltransferase NSD2 (Homo sapiens), O96028; AID 743445, 2014; inhibition, % at 12.5 µM; NSD2 peptide methylation, 120 min; in the data active = inhibition above about 50%
Target sequence (O96028 whole entry, looked up): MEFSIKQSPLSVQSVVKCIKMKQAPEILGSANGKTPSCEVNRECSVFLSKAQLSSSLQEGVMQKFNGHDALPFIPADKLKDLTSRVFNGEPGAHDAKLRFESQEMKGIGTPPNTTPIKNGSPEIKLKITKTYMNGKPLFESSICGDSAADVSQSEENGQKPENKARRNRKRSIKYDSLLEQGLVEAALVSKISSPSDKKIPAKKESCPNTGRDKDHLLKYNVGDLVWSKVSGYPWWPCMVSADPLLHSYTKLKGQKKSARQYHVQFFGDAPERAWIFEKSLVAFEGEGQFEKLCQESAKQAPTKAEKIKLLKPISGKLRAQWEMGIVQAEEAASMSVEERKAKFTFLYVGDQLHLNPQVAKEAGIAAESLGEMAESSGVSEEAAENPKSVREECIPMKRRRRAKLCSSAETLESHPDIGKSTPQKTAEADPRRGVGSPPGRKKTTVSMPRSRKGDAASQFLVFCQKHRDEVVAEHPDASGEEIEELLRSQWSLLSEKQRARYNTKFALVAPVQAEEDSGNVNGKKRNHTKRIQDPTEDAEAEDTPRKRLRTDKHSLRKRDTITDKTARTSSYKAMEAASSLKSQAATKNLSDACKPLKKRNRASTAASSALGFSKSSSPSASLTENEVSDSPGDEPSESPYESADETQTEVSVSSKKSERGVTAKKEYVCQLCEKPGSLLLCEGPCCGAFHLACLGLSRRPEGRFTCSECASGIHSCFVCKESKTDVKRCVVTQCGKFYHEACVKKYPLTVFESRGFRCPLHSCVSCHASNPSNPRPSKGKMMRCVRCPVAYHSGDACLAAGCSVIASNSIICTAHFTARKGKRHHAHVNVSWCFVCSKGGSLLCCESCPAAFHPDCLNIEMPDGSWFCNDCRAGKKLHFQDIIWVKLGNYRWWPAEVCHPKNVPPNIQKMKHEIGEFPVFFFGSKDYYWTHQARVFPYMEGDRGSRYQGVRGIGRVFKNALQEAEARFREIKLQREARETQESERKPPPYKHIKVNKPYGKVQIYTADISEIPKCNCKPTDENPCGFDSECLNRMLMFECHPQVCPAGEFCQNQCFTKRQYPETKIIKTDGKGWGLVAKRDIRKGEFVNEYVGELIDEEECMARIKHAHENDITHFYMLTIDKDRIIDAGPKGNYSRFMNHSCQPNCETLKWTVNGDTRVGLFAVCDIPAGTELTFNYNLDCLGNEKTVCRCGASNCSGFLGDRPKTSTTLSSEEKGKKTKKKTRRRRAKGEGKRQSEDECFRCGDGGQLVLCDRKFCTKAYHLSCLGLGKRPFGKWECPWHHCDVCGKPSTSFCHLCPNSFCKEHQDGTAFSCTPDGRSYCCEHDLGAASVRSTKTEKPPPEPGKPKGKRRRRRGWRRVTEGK
ARNT TACC3 PPI: disruptors of ARNT/TACC3 protein interaction, primary screen, biochemical, AlphaScreen, single concentration. Transforming acidic coiled-coil-containing protein 3 (Homo sapiens), Q9Y6A5. inhibition, % at 9.99 µM. AID 623870, 2012. 390,000 compounds, 0.66% hits. AlphaScreen His-ARNT PAS-B/GST-TACC3 binding, luminescence; TACC3 fragment carries E629A point mutation;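 active = mean inhibition of replicates at least 50% and at least half of replicates each reaching 50%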;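 also: 0% = complete ARNT plus TACC3 wells and 100% = ARNT alone without TACC3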
sPLA2-III inh: human group III sPLA2 inhibitors, primary screen, biochemical, QFRET, BODIPY PC-A2 liposome substrate; QFRET BODIPY PC-A2 liposome hydrolysis, fluorescence; inhibition, % at 12.2 µM; 370,000 compounds, 0.56% hits; AID 743126, 2013;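 active = inhibition above mean plus 3 SD of compounds lying within the high and low control bounds, cut at about 19% in these data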;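 also: 0% = median of test compound wells and 100% = no enzyme DMSO wells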
SR-BI DiI inh: inhibitors of SR-BI mediated HDL lipid uptake, primary screen, ldlA[mSR-BI] cells, fluorescence, single point. Scavenger receptor class B member 1 (Mus musculus), Q61009. ldlA[mSR-BI] CHO cells, DiI-HDL uptake fluorescence, 3 h. inhibition, % at 12.5 µM. 320,000 compounds, 0.96% hits;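 active = mean replicate inhibition of at least 70% and a set share of replicates each scoring 70 or more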;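 also: 0% = median of neutral control wells and 100% = median of positive control wells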
AlphaScreen art: AlphaScreen signal interference with preloaded methylated product, dose response, artefact control for NSD2 inhibitor project, biochemical, cherry-picked samples; shares compounds with NSD2 HMT inh; AlphaScreen artifact counterscreen, preloaded methylated H4 peptide; AC35, µM (doses to about 10 µM), without a hit: top-dose activity change, negative = signal loss; 1,500 compounds, 9.4% hits; AID 1053174, 2014; call rule not given here
Active calls of the source: *; / = no result given; + = active, no number. Sampled rows, rich in hits. Any-hit rate of the full collection: about 2%.

SMILES	Xi reactivation	SR-BI uptake up	NSD2 HMT inh	ARNT TACC3 PPI	sPLA2-III inh	SR-BI DiI inh	AlphaScreen art
Cn1cccc1-c1nc2ccc([N+](=O)[O-])cc2[nH]1	0	4	22	8	-13	-4	/
CCOc1ccccc1/C=N/NC(=O)c1nnn(-c2nonc2N)c1CN1CCC(C)CC1	0	5	83*	-5	-3	-5	-9%
COc1ccc(C(c2c(C)[nH][nH]c2=O)c2c(C)[nH][nH]c2=O)cc1Br	0	4	-3	20	-33	-4	/
Cc1[nH][nH]c(=O)c1C(c1ccc(-c2cccc(C(=O)O)c2)o1)c1c(C)[nH][nH]c1=O	0	6	+	10	5	-6	-2%
Cc1ccc(CNc2ccc3nnc(-c4ccccc4)n3n2)cc1	1	-2	/	-6	5	2	/
COc1cc2oc(=O)cc(CN3CCCCCCC3)c2cc1Cl	0	/	/	/	-3	/	/
CSC1=NSC2=NC(=O)/C(=C/c3coc4ccccc4c3=O)C(=N)N12	0	6	75*	26	-27	-6	0%
CCN(C(=O)COC(=O)c1ccc([N+](=O)[O-])o1)C1CCCCC1	0	16	69*	31	-2	-16	-4%
C[C@@H]1CN([C@@H](C)CO)C(=O)CCCn2nncc2CO[C@@H]1CN(C)S(=O)(=O)c1ccc(-n2cccn2)cc1	0	/	/	-2	5	/	/
CCN(CC)C(=O)c1sc2nc(Cc3ccccc3)[nH]c(=O)c2c1C	1	-16	7	0	-8	16	/
C=CCN(CC=C)C(=S)Nc1ccc2nsnc2c1	0	8	104*	40	9	-8	7%
Nc1cc(S(=O)(=O)O)cc([N+](=O)[O-])c1O	0	10	87*	-1	2	-10	-5%
Cc1ccc(NC2=CC(=O)C(=O)c3ccccc32)cc1	/	-20	65*	5	8	20	0%
COc1ccc(C2SCCN2S(=O)(=O)c2ccccc2)cc1 (configuration not stated)	0	-21	99*	-12	4	21	-1%
O=C1c2ccccc2C(=O)N1CCCn1ccnc1	0	27	-1	1	1	-27	/
Nc1ccc2nc(-c3ccccc3)[nH]c2c1	/	-6	-2	-2	9	6	/
CN1CCN(c2ccccc2NC(=O)c2ccc3c(c2)OCCO3)CC1	0	0	4	-6	-2	0	/
Cc1ccc(S(=O)(=O)N2CCOCC2)cc1NC(=O)COC(=O)COc1ccc(C#N)cc1	0	/	-3	/	4	/	/
Cc1nc2ccccc2c(=O)n1/N=C/c1ccccc1O	2	-16	-1	1	-4	16	/
COc1cc(F)ccc1S(=O)(=O)N1CCN(C23CC4CC(CC(C4)C2)C3)CC1	/	-7	1	/	-15	7	/
N=C1S/C(=C\c2ccc(-c3ccccc3C(=O)O)o2)C(=O)N1c1ccc2c(c1)OCO2	0	18	99*	13	-10	-18	-4%
CCCC(=O)N1CCC[C@]2(CC[C@@H](CCC#N)O2)C1	/	/	/	/	11	/	/
COc1ccc(NC(=S)Nc2ccc3nsnc3c2)cc1	0	-5	137*	2	6	5	1%
CC1CCCC(NC(=O)COC(=O)c2c[nH]c(=O)[nH]c2=O)C1C (configuration not stated)	/	18	78*	-8	-6	-18	-6%
Cc1cc(C(=O)COC(=O)C2=NNC(=O)CC2)c(C)n1-c1ccc(OC(F)F)cc1	/	-8	0	-2	2	8	/
SMILES	Xi reactivation	SR-BI uptake up	NSD2 HMT inh	ARNT TACC3 PPI	sPLA2-III inh	SR-BI DiI inh	AlphaScreen art
CNCc1ccccc1Sc1ccc(O)c(O)c1	0	30	64*	/	4	-30	-8%
CCn1c(SCC(=O)c2ccc(O)c(O)c2)nnc1-c1ccccc1OC	/	22	88*	-7	-11	-22	-19%
CNC(=S)NC(CC(=O)OC)c1ccc2c(c1)OCO2 (configuration not stated)	0	7	56*	3	2	-7	-2%
CN(C)c1cccc2c(S(=O)(=O)Nc3ccccn3)cccc12	/	17	58*	2	-16	-17	-3%
CCn1c(C)nc2cc(C(=O)NN=C(C)c3ccc(C#N)cc3)ccc21	0	-18	2	22	19	18	/
O=[N+]([O-])c1ccc(N2CCN(c3cccc(Cl)c3)CC2)nc1	0	-45	-2	5	4	45	/
COc1ccc(C(=O)c2nccc3cc(OC)c(OC)cc23)cc1OC	/	0	90*	32	/	0	-1%
CC(=O)c1ccc(N(CC(=O)NCCc2ccccc2)C(=O)c2csnn2)cc1	0	-8	70*	-31	0	8	-1%
CCCCC(=O)OCc1cn(-c2ccc(Cl)cc2)nn1	/	-12	121*	-3	6	12	6%
CO[C@H]1CN(C)C(=O)c2ccc(NC(=O)c3cccc(F)c3)cc2OC[C@@H](C)N(C(C)=O)C[C@H]1C	0	/	/	-4	/	/	/
CN(C(=O)c1ccc(NC(=O)Cc2ccc(NC(=O)C3CCCN(C(=O)c4ccccc4)C3)cc2)cc1)C1CC1 (configuration not stated)	0	-10	/	1	-14	10	/
COc1cc(/C=C/[N+](=O)[O-])ccc1OCc1cccc(C(=O)O)c1	/	/	82*	/	/	/	-18%
Cc1ccc(S(=O)(=O)N2CCN(C(=O)c3c(C)nn(-c4ccccc4)c3Cl)CC2)cc1	/	-2	/	-2	-4	2	/
Cc1c(C)c2cc(Cl)c(O)c(CN(C)C)c2oc1=O	/	-13	119*	-6	9	13	-2%
O=C(COC(=O)c1ccc([N+](=O)[O-])o1)NC1CCCCC1	1	-2	5	30	-3	2	/
COc1ccc(CCCc2n[nH]c(=S)n2C)cc1C	0	-14	52*	4	18	14	-2%
Cc1cc(NC(=O)CSc2nc3ccccc3cc2C#N)no1	0	-7	55*	0	2	7	-3%
CC(=O)N/N=C(\C)CC(=O)Nc1cccc(C(F)(F)F)c1	0	22	4	29	-12	-22	/
Cc1c(N=NC2=C(O)CC(C)(C)CC2=O)c(=O)n(-c2ccccc2)n1C	0	19	96*	61*	-4	-19	-2%
